The list is not random: actives were taken first. Their share in the collection is about 2.8%.
NPY-Y2 antag = NPY-Y2 receptor antagonists, primary screen, cell-based; Neuropeptide Y receptor type 2 (Homo sapiens), P49146; 140,000 tested, 0.99% active; inhibition, % at 2.7 µM; NPY-Y2 expressing cells, antagonist mode; in the data active = inhibition above about 17%;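 also: 0% = vehicle with agonist challenge and 100% = reference antagonist with challenge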
Target sequence (P49146 whole entry, looked up): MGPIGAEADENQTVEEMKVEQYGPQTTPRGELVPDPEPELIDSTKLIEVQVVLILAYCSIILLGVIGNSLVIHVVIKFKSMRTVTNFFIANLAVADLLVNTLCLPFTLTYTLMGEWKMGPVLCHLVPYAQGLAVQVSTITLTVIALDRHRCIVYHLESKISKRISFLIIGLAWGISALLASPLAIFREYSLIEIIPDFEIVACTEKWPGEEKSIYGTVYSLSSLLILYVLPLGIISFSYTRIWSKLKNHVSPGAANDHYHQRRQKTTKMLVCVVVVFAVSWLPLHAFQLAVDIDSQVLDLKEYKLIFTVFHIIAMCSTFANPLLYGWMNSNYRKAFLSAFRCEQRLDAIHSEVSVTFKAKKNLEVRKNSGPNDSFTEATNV
NPY2 pot ag = NPY-Y2 potentiators or agonists, primary screen, cell-based | activation, % at 3.6 µM | Neuropeptide Y receptor type 2 (Homo sapiens), P49146 | cells expressing NPY-Y2, potentiator/agonist read-out | AID 1359, 2008 | 220,000 tested, 0.45% active; in the data active = activation above about 27%;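 also: cells stimulated with NPY near EC25 plus isoproterenol at EC100; 0% = vehicle plus submaximal agonist and 100% = vehicle plus saturating agonist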
Measles CPE = compounds protecting cells from measles virus cytopathic effect, primary screen, measles RdRp inhibitor project, single point, MLSMR library, absorbance. Measles virus-infected cells, CPE protection. protection (pct of control), % at 4 µM. 140,000 tested, 1.5% active; in the data active = protection mostly above about 24%, no sharp cut-off; inactive = mostly below about 26%
Rad51 HR inh = human RAD51 strand exchange inhibitors, primary screen, biochemical, fluorescence | DNA repair protein RAD51 homolog 1 (Homo sapiens), Q06609 | hRad51 DNA strand exchange, fluorescence dequenching | inhibition, % at 10 µM | 200,000 tested, 0.085% active;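 active = inhibition above 40% at the single screening dose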;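 also: 0% = DMSO control wells and 100% = blanks with heterologous ssDNA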
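material = hRad51 filaments on single-stranded DNA | timing = filaments 15 min 37 °C, then compound 30 min | signal = FRET fluorescence dequenching, excitation 485 nm, emission 520 nm | benchmarks = control wells and blank wells on each plate | evaluation = percent inhibition relative to plate controls and blanks | compound = 10 µM final, single point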
NPY-Y1 PAM-ag = NPY-Y1 receptor potentiators or agonists, primary screen, cell-based | Neuropeptide Y receptor type 1 (Homo sapiens), P25929 | NPY-Y1 expressing cells, potentiator/agonist activation | activation, % at 3.6 µM | 220,000 tested, 0.37% active; in the data active = activation above about 33%, passing the limit was not always enough;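 also: cells stimulated with NPY at EC10 then isoproterenol at EC100; 0% = low agonist plus stimulus and 100% = saturating agonist plus stimulus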
NPY-Y1 antag = NPY-Y1 receptor antagonists, primary screen, cell-based; AID 1040, 2008; inhibition, % at 3.6 µM; 200,000 tested, 1% active; HEK293-CNG Y1 cells, membrane potential fluorescence; NPY at EC95, then isoproterenol; Neuropeptide Y receptor type 1 (Homo sapiens), P25929;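 active = inhibition above the campaign mean inhibition of all tested compounds plus 3 SD, cut at about 20% in these data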;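 also: 0% = DMSO wells given NPY plus isoproterenol and 100% = isoproterenol alone without NPY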
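Material: HEK293 Y1/CNG channel cell line; also added: NPY (25 nM), isoproterenol (1 µM), Ro 20-1724 (25 µM); doses: one concentration, 3.6 µM, in 0.4% DMSO; schedule: compound incubation 1 h at room temperature, readout 45 min post-stimulation; technique: membrane potential fluorescence; measure: fluorescence ratio normalized to % inhibition between controls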
An asterisk follows results filed as active; · = no result shown.

SMILES | NPY-Y2 antag | NPY2 pot ag | Measles CPE | Rad51 HR inh | NPY-Y1 PAM-ag | NPY-Y1 antag
COc1ccc(N2CCN(C(=O)c3cc4c(s3)-c3ccccc3S(=O)(=O)C4)CC2)cc1 | · | 67* | · | 23 | 81* | ·
Cn1c(=O)c2c(nc(SCCN3CCCCC3)n2Cc2ccccc2)n(C)c1=O | 8 | -17 | 76* | -4 | 3 | 2
O=C(CCC(=O)NCCCc1ccccc1)NCCCc1ccccc1 | 4 | 3 | 7 | -3 | -16 | 3
CN1CCN(C(=O)c2cc3c(s2)-c2ccccc2S(=O)(=O)C3)CC1 | 2 | -5 | 17 | -6 | -1 | -2
CCC(=O)Nc1cccc(-c2nc3ccccc3o2)c1 | 2 | 4 | 7 | 2 | 20 | 9
COc1ccc(CN2CSC(=S)N(Cc3ccc(OC)cc3)C2)cc1 | · | -4 | · | · | 4 | ·
O=C(/C=C/c1cccs1)Nc1cccc(NC(=O)/C=C/c2cccs2)n1 | 0 | 20 | 90* | -15 | 9 | -9
CC(C)=CCCC(C)NC(=O)NC1CCCCC1 (centres undefined) | 1 | -1 | 27* | 4 | 3 | -5
CC(CCc1ccccc1)NC(=O)C(=O)Nc1ccccc1 (centres undefined) | 8 | -8 | 7 | · | 15 | 5
CCn1c(=O)cc(SCC(=O)N2CCN(c3ccccn3)CC2)c2ccccc21 | 7 | -21 | 6 | · | -14 | 1
CCOc1nc(NC2CCCCC2)nc(NC(C)(C)C)n1 | 5 | 3 | 61* | 1 | -15 | 2
CNC(=O)/C=C/c1cccc(C(F)(F)F)c1 | 0 | 10 | 53* | · | 1 | 4
CCOc1ccc(/C=N/NC(=O)CSc2n[nH]c(=O)[nH]c2=O)cc1OC | · | 2 | · | 9 | 1 | -3
CC(=O)c1c(N2CCOCC2)nc2ccc(Cl)cc2c1-c1ccccc1 | · | -19 | · | · | 3 | ·
COc1ccc(S(=O)(=O)NC(C)(C)C)cc1-c1nnc2c3ccccc3c(C)nn12 | 36* | -28 | 2 | 1 | -46 | 30*
COc1ccc(-c2cc(CN3C(=O)c4ccccc4C3=O)on2)cc1 | 4 | 3 | · | 2 | -18 | 11
Cc1ccc(/C=C/C(=O)Nc2ccccc2C(N)=O)cc1 | 1 | 4 | 15 | -22 | 12 | 0
CCOc1cc(/C=N/NC(=O)c2cc(-c3cccnc3)nc3ccccc23)ccc1O | · | -1 | · | 8 | -4 | -6
COc1ccc(-c2[nH]ncc2CN2CCC(C(=O)N3CCOCC3)CC2)c(F)c1 | · | 15 | · | 0 | 17 | 0
CCOC(=O)c1c(NC(=O)C2CC(Cl)=CCC2C(=O)O)sc2c1CC(C)(C)OC2 (centres undefined) | · | 5 | · | -11 | 0 | 3
CCc1ccc2c(CN3CCc4ccccc43)cc(=O)oc2c1 | 22* | -9 | 11 | 5 | -2 | 22*
Cc1nc2sccn2c(=O)c1CCN1CCC(=C(c2ccccc2)c2ccc(F)cc2)CC1 | 44* | -8 | 21 | -1 | -92 | 40*
O=C(c1cc([N+](=O)[O-])ccc1N1CCCCC1)N1CCCCC1 | 4 | 7 | 38 | -2 | -5 | -1
c1cc2c3c(cccc3c1)NC1(CCC3(CC1)Nc1cccc4cccc(c14)N3)N2 | · | 56* | · | 2 | 60* | ·
O=C(OCCN1C(=O)c2cccc3c(N4CCOCC4)ccc(c23)C1=O)c1ccccc1Cl | 24* | 10 | 3 | -478 | -39 | 57*
SMILES | NPY-Y2 antag | NPY2 pot ag | Measles CPE | Rad51 HR inh | NPY-Y1 PAM-ag | NPY-Y1 antag
CS(=O)(=O)N1CCN(C(=O)c2csc3ccccc23)CC1 | -5 | 10 | 61* | 2 | -7 | 4
COCCCNC(=O)c1cccc(C(=O)NCCCOC)c1 | 3 | 8 | 23* | 0 | 9 | 2
N#CCSCC(=O)Nc1ccc(Br)cc1 | 1 | 3 | 73* | 4 | -5 | -2
COc1ccc(NC(=S)NNC(=O)c2cccs2)cc1 | -1 | -8 | 17* | -34 | -13 | 13
CCCNc1ncnc2nc[nH]c12 | 3 | -6 | 40* | -5 | 8 | -3
CC1(C2(O)CC(c3ccccc3)ON2)CCCCC1 (centres undefined) | 4 | 9 | 29* | 1 | 5 | -4
CCOc1cc(N2CCOCC2)c(OCC)cc1NC(=O)CN1CCCC1 | 2 | -7 | 3 | 1 | -20 | -3
O=C(NCC(c1cccnc1)N1CCOCC1)NC1CCCCC1 (centres undefined) | · | 7 | · | 3 | 2 | 2
CCOc1cc(C2NC(=O)NC(C)=C2C(=O)OCc2ccccc2)ccc1O (centres undefined) | 3 | 3 | 47* | -6 | -24 | 15
CCCOC(=O)Nc1ccc(S(=O)(=O)Nn2cnnc2)cc1 | 1 | -16 | 14 | · | -1 | -1
COC(=O)c1cn(NC(=O)c2ccc(F)cc2)c(=O)c2ccccc12 | 0 | -23 | 44* | -9 | -16 | 2
Nc1c2ccccc2nc2ccccc12 | · | 51* | · | 24 | 64* | ·
Cc1cccc2cc(CN(Cc3cccnc3)C(=O)c3cccs3)c3nnnn3c12 | · | -6 | · | 11 | 0 | -8
COC(=O)CCCCCCCCC(=O)Nc1nc2ccccc2s1 | 8 | 0 | 7 | -2 | 16 | 4
COc1ccc(C2C(C(=O)O)c3ccccc3C(=O)N2Cc2ccco2)cc1 (centres undefined) | · | 21 | · | -2 | -11 | ·
CCC(=O)N/N=C/c1ccc(OS(=O)(=O)c2ccccc2)cc1 | 0 | 4 | 18* | 3 | -19 | 1
Cc1ccc(SCC(=O)N2c3ccccc3Sc3ccccc32)cc1 | 5 | -30 | 11 | -8 | -49 | 10
COc1ccc(N2C(=O)CC(N3CCN(S(=O)(=O)c4cc(C)ccc4C)CC3)C2=O)cc1 (centres undefined) | · | -12 | · | 0 | -3 | -1
COc1ccc(-n2cc3c(-c4cccc(Br)c4)nnc(C)c3n2)cc1 | 2 | -19 | 24 | 3 | -25 | 2
COc1ccc2c(c1)CCc1c-2nc2ccccc2c1N1CCOCC1 | · | -9 | · | 8 | -3 | ·

High-throughput results (PubChem BioAssay)
